Compound activity from PubChem BioAssay.
Only some compounds are listed: those with a hit (about 5.7% of all), similar ones and a draw of the others.
SKKanGAS inh = blocks kanamycin growth of S. pyogenes SKKanGAS strain; BacTiter-Glo, 6 h; inhibition, % at 7.5 µM; 300,000 tested, 1.3% active;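 active = mean replicate score, as percent of positive control median, at least 50; inconclusive = mean below 50 but one replicate at or above 50; inactive = mean and every replicate below 50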;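 also: strain carries kanamycin resistance gene driven by streptokinase promoter and grows in 40 µg/ml kanamycin; loss of luminescence reflects streptokinase promoter inhibition or plain growth inhibition; 0% = median of DMSO wells and 100% = positive control at its reference dose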
CSC inhib = blocks cancer stem cells; cancer stem cell-like cells viability, luminescence; inhibition, % at 7.5 µM; 300,000 tested, 1.1% active; AID 2717; in the data active = inhibition above about 75%; inconclusive = no clear call, values can overlap the other calls; tested in HMLE shEcad cells
T cruzi repl = blocks replication of Trypanosoma cruzi; T. cruzi beta-gal in NIH3T3, luminescence, 90 h; inhibition, % (concentration not given with the values); 300,000 tested, 1.4% active; AID 1885;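 active = mean inhibition across valid replicates above about 55%, limit read from the data; inconclusive = mean below that limit but half or more replicates reach it; inactive = mean below it, under half of replicates reach it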;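 also: signal also drops with host cell toxicity which is not excluded here; 0% = plate median of DMSO wells and 100% = zero luminescence signal; higher percent means less beta-gal luminescence so fewer parasites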
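assay system = mouse NIH/3T3 fibroblasts infected with β-gal-expressing T. cruzi Tulahuen C4 | input = 5,000 NIH/3T3 host cells per well | buffer or medium = DMEM plus 2% FBS | timing = 3 h host attachment, then at least 90 h co-culture | measured by = GalScreen luminescence, 60 min | evaluation = luminescence reflecting intracellular parasite burden, expressed as percent inhibition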
Mdm2 MdmX PPI = inhibitors of human Mdm2/MdmX interaction. O15151+Q00987. SaOS-2 split-luciferase Mdm2/MdmX complementation, luminescence. inhibition, % at 8 µM. 330,000 tested, 3% active. AID 485346;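 active = inhibition of at least 50% at 8 µM in the primary screen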
Target sequence (O15151 whole entry, looked up): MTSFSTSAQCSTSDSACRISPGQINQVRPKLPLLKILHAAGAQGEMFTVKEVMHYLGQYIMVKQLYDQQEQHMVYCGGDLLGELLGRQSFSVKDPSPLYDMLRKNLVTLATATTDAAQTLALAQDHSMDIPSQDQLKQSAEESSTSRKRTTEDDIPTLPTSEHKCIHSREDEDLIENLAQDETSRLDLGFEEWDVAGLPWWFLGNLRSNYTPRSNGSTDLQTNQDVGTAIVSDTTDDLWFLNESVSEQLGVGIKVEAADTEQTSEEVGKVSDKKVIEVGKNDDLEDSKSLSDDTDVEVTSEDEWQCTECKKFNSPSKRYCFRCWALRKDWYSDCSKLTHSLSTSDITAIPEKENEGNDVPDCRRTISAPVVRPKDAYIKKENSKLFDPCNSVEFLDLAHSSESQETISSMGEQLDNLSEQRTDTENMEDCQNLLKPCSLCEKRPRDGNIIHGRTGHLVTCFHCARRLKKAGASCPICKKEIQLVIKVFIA
Target sequence (Q00987 whole entry, looked up): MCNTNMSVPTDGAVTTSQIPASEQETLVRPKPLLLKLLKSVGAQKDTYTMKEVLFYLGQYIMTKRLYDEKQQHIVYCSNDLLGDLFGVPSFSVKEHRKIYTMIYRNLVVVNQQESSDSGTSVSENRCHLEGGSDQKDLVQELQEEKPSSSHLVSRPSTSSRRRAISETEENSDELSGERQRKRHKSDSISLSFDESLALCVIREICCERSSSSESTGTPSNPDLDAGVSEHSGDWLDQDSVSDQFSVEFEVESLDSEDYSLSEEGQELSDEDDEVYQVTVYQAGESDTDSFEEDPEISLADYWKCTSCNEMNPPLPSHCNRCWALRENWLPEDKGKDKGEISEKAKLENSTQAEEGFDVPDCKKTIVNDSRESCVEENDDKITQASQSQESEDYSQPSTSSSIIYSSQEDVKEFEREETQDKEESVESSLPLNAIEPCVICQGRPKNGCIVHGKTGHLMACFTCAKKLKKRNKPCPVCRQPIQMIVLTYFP
Calb FLC = affects C. albicans growth with fluconazole | C. albicans CaCi-2 (fluconazole-resistant clinical isolate) + fluconazole, Alamar Blue growth, 48 h | growth inhibition, % (concentration not given with the values) | 300,000 tested, 0.57% active | AID 1979;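 active = growth inhibition above about 58% in most replicates, limit read from the data, passing the limit was not always enough; inconclusive = exactly half the replicates above a set limit; inactive = most replicates below a set limit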;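 also: all wells also contain fluconazole at 8 µg/ml as a sub-toxic cotreatment; 0% = median of DMSO wells and 100% = median of geldanamycin control wells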
Beta apoptosis = blocks beta cell apoptosis | protection from apoptosis, % (no concentration beside the values) | INS-1E cytokine-induced death, ATP luminescence, 48 h; percent of positive-control rescue, neutral wells zero | 300,000 tested, 0.8% active | AID 435005;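 active = Every replicate reaches about 75%, or at least half do and their mean reaches it too, limit read from the data; inconclusive = At least half of replicates reach the limit but their mean does not; inactive = Under half of replicates reach the limit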;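 also: 0% = cytokine-treated negative control wells and 100% = positive control rescue; higher means more ATP so stronger rescue from cytokine killing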
An asterisk follows results filed as active; ? = inconclusive; / = no result shown.

SMILES | SKKanGAS inh | CSC inhib | T cruzi repl | Mdm2 MdmX PPI | Calb FLC | Beta apoptosis
CCCCCCC1CC(C)(/C(C)=N/NC(N)=O)OC1=O (stereo not given) | -17 | -7 | 6 | 17 | -4 | -8
Cc1cccc(N2CCN(C(=O)c3cc4n(n3)C(C(F)(F)F)CC(c3ccco3)N4)CC2)c1C (stereo not given) | ? | 84* | 24 | 49 | 9 | -3
O=C(NCc1ccco1)C(c1ccccc1F)N(Cc1cccnc1)C(=O)Cn1nnc2ccccc21 (stereo not given) | 5 | -10 | 66* | 2 | 0 | 0
O=C(CSc1nnc(-c2cccs2)n1C1CC1)NCC1CCCO1 (stereo not given) | / | -4 | / | 16 | / | -1
C=CCn1c(=NC(=O)c2cc(-c3cccs3)nc3ccccc23)sc2cc(S(N)(=O)=O)ccc21 | 15 | 62 | 46 | 28 | 5 | 92*
COc1ccc(OC)c(C(=O)CSc2nccc(-c3ccc(Br)cc3)n2)c1 | -1 | 79* | 29 | 23 | 15 | -8
Cc1ccccc1C(=O)N[C@H](C(=O)OCC(=O)NC1CC1)C(C)C | / | -16 | / | -17 | / | 3
O=C(NCc1cccnc1)c1ccc([N+](=O)[O-])o1 | 26 | 15 | 74* | 30 | 32 | -17
COc1cc(C2C=C(C34CC5CC(CC(C5)C3)C4)NC(=S)N2)cc(OC)c1OC (stereo not given) | 14 | -1 | 24 | 21 | 0 | 1
COc1ccc(NC(=O)CN2CCCC2c2cccs2)cc1S(=O)(=O)N1CCCCC1 (stereo not given) | / | -24 | / | 2 | / | 15
CCC(=O)Nc1nc2ccccc2n1Cc1ccc(Cl)cc1 | 62* | -11 | 62* | 32 | -1 | 17
COc1ccc(/C=C/C(=O)NC(=S)Nc2ccc(S(=O)(=O)N=C(N)N)cc2)cc1OC | -5 | -6 | -15 | 38 | -1 | -8
O=C1C=C(c2ccc(F)cc2OCc2ccccc2)C[C@@H](c2ccc(Cl)cc2)C1 | / | 6 | / | 4 | / | 111*
Cc1cccc(C(=O)OCCN2CCOCC2)c1 | 1 | 4 | -12 | -6 | 3 | -8
O=C(CN1CCC(c2nc3ccccc3s2)CC1)NCc1ccccc1 | -1 | -3 | 64* | 3 | -3 | 2
O=C(NCC(c1cccs1)N1CCOCC1)c1cc([N+](=O)[O-])cc([N+](=O)[O-])c1 (stereo not given) | 10 | 12 | 73* | -11 | -3 | -3
CC1CCCCC12NC(=O)N(CC(=O)Nc1ccc3[nH]c(=O)[nH]c3c1)C2=O (stereo not given) | -3 | -3 | -5 | 28 | -2 | -4
Cc1ccc2c(CN3CCN(CCO)CC3)cc(=O)oc2c1C | 5 | -5 | 55* | -3 | 2 | -5
O=C(c1cc2c(s1)CCCCC2)N1CCN(c2ncccn2)CC1 | 1 | -1 | -9 | 8 | 76* | 0
COc1ccccc1C(=O)O/N=C(\N)c1ccc(Cl)cc1 | -4 | -7 | 3 | -18 | ? | -4
CCN1CCN(C(c2ccccc2)c2sc3nc(C)nn3c2O)CC1 (stereo not given) | -6 | 6 | -22 | 4 | 1 | -7
Cc1cc(C(=O)NC2CCCc3c2cnn3-c2cccc(C)c2C)n(C)n1 (stereo not given) | -5 | 18 | -98 | 5 | -9 | 112*
COc1ccc(-c2cc(C(=O)Nc3cc(C)nn3-c3ccccc3)no2)cc1 | 8 | -4 | -11 | 5 | 15 | -3
CCCc1nc(NC2CCCCC2)c(C#N)c2c1COC(C)(C)C2 | 60* | 106* | 18 | 17 | -11 | 3
CCN(CC)c1ccc(/C=N/NC(=O)c2ccco2)cc1 | 6 | 40 | -2 | / | -24 | -3
SMILES | SKKanGAS inh | CSC inhib | T cruzi repl | Mdm2 MdmX PPI | Calb FLC | Beta apoptosis
Cc1cc(NC(=O)C(C)SCC(=O)Nc2cc(C(F)(F)F)ccc2N2CCOCC2)no1 (stereo not given) | 0 | 0 | 10 | -23 | -6 | 9
O=C(NNc1nc2c(F)cccc2s1)c1cc(=O)c2ccccc2o1 | 29 | 9 | -9 | -74 | -2 | -1
CN1CCc2c(sc(NC(=O)c3ccc4ccccc4c3)c2C(N)=O)C1 | 17 | 48 | 55* | -7 | / | 7
CCCC(C(=O)NC1CCCC1)N(CC1CCCO1)C(=O)CNS(=O)(=O)c1ccc(F)cc1 (stereo not given) | 0 | / | 12 | 4 | 7 | -2
O=C(Nc1ccc(F)cc1)c1cccnc1 | -1 | 8 | -18 | 16 | 29 | 76*
Cc1scc(C(=O)N/N=C/c2ccc([N+](=O)[O-])o2)c1C | -1 | / | 39 | 21 | 90* | 39
Cc1cccc(C(=O)NCC(=O)N2CCOCC2)c1 | 51* | -11 | -4 | 11 | 0 | /
NC(=O)c1ccsc1NC(=O)COC(=O)c1cccnc1Cl | / | -9 | / | 2 | / | 1
CCOc1ccc(-n2c(-c3ccc(Br)cc3)c[n+]3c2CCCCC3)cc1 | -13 | -9 | 83* | 16 | 103* | 118*
Cc1ccc(C(=O)N/N=C/c2ccc([N+](=O)[O-])s2)cc1 | ? | -1 | 58* | 22 | -4 | -56
CCn1c(O)c(/C=C2\C=NN=C2c2ccccc2)sc1=S | -9 | 17 | -16 | 49 | 48 | -6
CCN(CC)CCn1c(SCC(=O)NCCC2=CCCCC2)nc2c(sc3ccccc32)c1=O | 4 | 24 | 60* | 29 | -19 | -1
COc1ccc2sc(N(CCCN(C)C)C(=O)c3nc4ccccc4s3)nc2c1 | -4 | -14 | 43 | 3 | -3 | 9
O=C(NC(=S)Nc1ccc(Oc2ccccc2)cc1)c1ccc(Cl)cc1 | 8 | 59 | 62* | 24 | -4 | -8
Cc1nc2scc(C)n2c(=O)c1S(=O)(=O)N1CCN(c2ccc([N+](=O)[O-])cc2)CC1 | -1 | -7 | -9 | 17 | -10 | /
CC(OC(=O)c1nc(Cl)ccc1Cl)C(=O)Nc1ccccc1F (stereo not given) | -1 | 1 | -8 | -10 | 5 | -1
CCOC(=O)c1ccc(NC2=CC(=O)C(=O)c3ccccc32)cc1 | 70* | -7 | 47 | 34 | 4 | 40
CCOC(=O)c1c(C)[nH]c(C)c1S(=O)(=O)N1CCN(c2cccc(C)c2)C(C)C1 (stereo not given) | -19 | 26 | 22 | -14 | 1 | -6
Cc1ccc(S(=O)(=O)c2nnn3c2nc(N2CCCCC2)c2ccccc23)cc1 | 15 | -6 | 61* | 27 | -2 | -7
CCN(CC)c1ccc(NC2=C(Cl)C(=O)c3ccccc3C2=O)cc1 | / | 106* | / | / | / | 1
CCOC(=O)Nc1ccc2c(CNC(C)c3ccccc3OC)cc(=O)oc2c1 (stereo not given) | 2 | -15 | 10 | 0 | -2 | 4
COc1ccc(/C=N/NS(=O)(=O)c2ccc(F)cc2)cc1COc1cc(F)ccc1[N+](=O)[O-] | 0 | 4 | 59* | 29 | 27 | 5
Nc1ccc(C(=O)c2cccs2)cc1[N+](=O)[O-] | 5 | -8 | 9 | 14 | 126* | -5
O=C(c1ccco1)c1nnn(Cc2ccccc2)c1-c1ccccc1 | 4 | 78* | 15 | 12 | 13 | 4
COc1ccc(-n2nc(C(=O)NCC(=O)NC(C)C)c3ccccc3c2=O)cc1Cl | 4 | 2 | -8 | 9 | 10 | 5
